Assays:
Glutamate NMDA receptor [1] = experiment: Antagonist activity of compound against rat N-methyl-D-aspartate glutamate receptor using 11 nM [3H]glycine; assay type: functional
Rattus norvegicus [2] = species on record: Rattus norvegicus; experiment: In vitro inhibitory concentration against glutamate stimulated accumulation of cyclic GMP in neonatal rat cerebral slices; assay type: functional
Mus musculus [3] = experiment: In vivo effective dose to protect the mouse (DBA/2J) from audiogenic seizures upon intraperitoneal administration; assay type: functional; settings: ip
Rattus norvegicus [4] = experiment: In vivo effective dose to protect rats against maximal electroshock induced seizures upon intravenous administration; assay type: functional
Procedure, shortened: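 Maximal electroshock seizures in adult male CDF rats, compound iv, vehicle water, saline or 50 mM Tris base at 1 mL/kg.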

Mus musculus [5] = experiment: In vivo effective dose against harmaline induced cGMP elevation in mouse cerebellum upon intravenous administration; assay type: functional
Mus musculus [6] = experiment: In vivo effective dose of compound to protect mice from quinolinic acid seizures upon intravenous administration; assay type: functional
Glutamate NMDA receptor [7] = experiment: In vitro inhibitory concentration against binding of the [3H]glycine to strychnine-insensitive glycine binding sites of rat N-methyl-D-aspartate glutamate receptor; assay type: protein-complex assay
Glutamate NMDA receptor [8] = experiment: Binding affinity against strychnine-insensitive glycine sites of rat N-methyl-D-aspartate glutamate receptor using [3H]glycine; assay type: protein-complex assay
Procedure, shortened: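 Strychnine-insensitive [3H]glycine binding to washed, Triton-treated rat cortical/hippocampal membranes. Triplicates with strychnine and 400 µg protein in 50 mM HEPES-KOH pH 7.4, 30 min at 4 °C. Ended by centrifugation; pellets counted by scintillation; nonspecific binding taken in 0.1 mM D-serine. IC50 = concentration halving specific binding, mean of two or more experiments, fitted by logistic nonlinear regression.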

Structure (SMILES) | IC50 (Glutamate NMDA receptor [1]) [nM] | further results
COc1cccc(/C(=C\c2c(C(=O)O)[nH]c3cc(Cl)cc(Cl)c23)C(=O)O)c1 | 117 | –
O=C(O)/C(=C/c1c(C(=O)O)[nH]c2cc(Cl)cc(Cl)c12)c1cccs1 | 9 | –
NC(=O)/C(=C/c1c(C(=O)O)[nH]c2cc(Cl)cc(Cl)c12)c1ccccc1 | 20 | –
O=c1[nH]c2cc(Cl)ccc2c(O)c1-c1cccc(Oc2ccccc2)c1 | – | IC50 (Rattus norvegicus [2]): 31 nM; ED50 (Mus musculus [3]): 1 mg/kg; ED50 (Rattus norvegicus [4]): 3.5 mg/kg; ED50 (Mus musculus [5]): < 0.05 mg/kg; ED50 (Mus musculus [6]): 5.2 mg/kg; IC50 (Glutamate NMDA receptor [7]): 13.2 nM
O=C(O)/C(=C/c1c(C(=O)O)[nH]c2cc(Cl)cc(Cl)c12)c1ccccn1 | 1020 | –
CNC(=O)/C(=C/c1c(C(=O)O)[nH]c2cc(Cl)cc(Cl)c12)c1ccccc1 | 50 | –
O=C(Nc1ccccc1)/C(=C/c1c(C(=O)O)[nH]c2cc(Cl)cc(Cl)c12)c1ccccc1 | 15 | –
Nc1cccc(/C(=C/c2c(C(=O)O)[nH]c3cc(Cl)cc(Cl)c23)C(=O)O)c1 | – | Ki (Glutamate NMDA receptor [8]): 553 nM
O=C(O)/C(=C/c1c(C(=O)O)[nH]c2cc(Cl)cc(Cl)c12)c1ccsc1 | 14 | IC50 (Rattus norvegicus [2]): 87 nM; ED50 (Mus musculus [3]): 18.6 mg/kg; ED50 (Rattus norvegicus [4]): 54.1 mg/kg; ED50 (Mus musculus [5]): 35 mg/kg; ED50 (Mus musculus [6]): 29.5 mg/kg; IC50 (Glutamate NMDA receptor [7]): 9.6 nM
O=C(O)c1[nH]c2cc(Cl)cc(Cl)c2c1/C=C/C(=O)N1CCCCC1 | 38 | –
Cc1ccc(/C(=C\c2c(C(=O)O)[nH]c3cc(Cl)cc(Cl)c23)C(=O)O)cc1 | 105 | –
O=C(O)/C(=C/c1c(C(=O)O)[nH]c2cc(Cl)cc(Cl)c12)c1cccc(NC(=O)c2ccccc2)c1 | 512 | –
O=C(NCc1ccccc1)/C(=C/c1c(C(=O)O)[nH]c2cc(Cl)cc(Cl)c12)c1ccccc1 | 31 | –
CN(C)c1cccc(/C(=C\c2c(C(=O)O)[nH]c3cc(Cl)cc(Cl)c23)C(=O)O)c1 | 225 | –
O=C(O)/C(=C/c1c(C(=O)O)[nH]c2cc(Cl)cc(Cl)c12)c1ccc([N+](=O)[O-])cc1 | 21 | –
CN(C)C(=O)/C(=C/c1c(C(=O)O)[nH]c2cc(Cl)cc(Cl)c12)c1ccccc1 | 68 | –
O=C(O)/C(=C\c1c(C(=O)O)[nH]c2cc(Cl)cc(Cl)c12)c1ccccc1 | 157 | –
O=C(O)/C(=C/c1c(C(=O)O)[nH]c2cc(Cl)cc(Cl)c12)c1ccoc1 | 21 | –
O=C(/C=C/c1c(C(=O)O)[nH]c2cc(Cl)cc(Cl)c12)Nc1ccccc1 [GAVESTINEL] | 15 | –

Source: ChEMBL document CHEMBL1142686, “CoMFA, synthesis, and pharmacological evaluation of (E)-3-(2-carboxy-2-arylvinyl)-4,6-dichloro-1H-indole-2-carboxylic acids: 3-[2-(3-aminophenyl)-2-carboxyvinyl]-4,6-dichloro-1H-indole-2-carboxylic acid, a potent selective glycine-site NMDA receptor antagonist” (J Med Chem, 2005)
